Published values gathered from unrelated publications.
Compare with care: the assays were run in different laboratories.
Target: Bone morphogenetic protein receptor type-1B (BMPR1B, Homo sapiens, UniProt O00238)

C[C@@H](c1ccc(-n2cnc3c(N)ncnc32)cc1)N1CCc2nn(C)c(Cc3ccccc3)c2C1=O
remaining binding (binding, competition with immobilised ligand; 0.1 µM): 84%

N[C@@H]1CCN(c2nccc(-c3cnn4ncccc34)n2)C1
remaining binding (binding; 1 µM): 94%

COc1ncc2cc3ccccc3nc2c1C#N
remaining binding (cell-free assay, competition with immobilised ligand; 5 µM): 89%

C[C@@H]1CN(c2cc(-c3nn(C)c4ccc(OC5(C)CC5)cc34)ncn2)C[C@H](C)O1
remaining binding (cell-free assay, competition with immobilised ligand; 1 µM): 77%

CN(C)c1nccc(-c2cnc3ncccn23)n1
remaining binding (binding; 1 µM): 82%

COc1cnc(Nc2cccc(S(N)(=O)=O)c2)nc1N1CCN(c2ccccc2)CC1
remaining binding (binding, competition with immobilised ligand; 1 µM): 87%

CN(C)c1nccc(-c2cnn3ncccc23)n1
remaining binding (binding; 1 µM): 76%

Cc1cnc(Nc2ccc(C(=O)N3CCC(N4CCCC4)CC3)cc2)nc1-c1cc2ccccc2s1
remaining binding (binding, competition with immobilised ligand; 1 µM): 26%

CNC(=O)Nc1ccc2c(c1)[C@@]1(CC2)OC(=O)N(CC(=O)N(Cc2ccc(F)cc2)[C@@H](C)C(F)(F)F)C1=O
remaining binding (cell-free assay, competition with immobilised ligand; 1 µM): 100%

C=CC(=O)N1CCC(C(=O)NCC(=O)N2CCN(c3nc(-c4cnc(N)nc4C(F)F)nc(N4CCOCC4)n3)CC2)CC1
remaining binding (binding, competition with immobilised ligand; 1 µM): 64%

CC1=C(C#N)C(c2ccc3c(c2)c(NC(=O)c2ccccc2C)nn3C)C(C#N)=C(C)N1
remaining binding (cell-free assay, competition with immobilised ligand; 1 µM): 91%

CNC(=O)[C@@H]1CC[C@@H](n2c(-c3ccc4cnccc4c3)nc3ccc(C(=O)NCc4cccc(C(N)=O)c4)cc32)C1
remaining binding (binding, competition with immobilised ligand; 1 µM): 80%

CCOC(=O)c1cc2cc(-c3cc(C(=O)NCc4ccc(C(=O)O)cc4)nn3C)ccc2[nH]1
remaining binding (cell-free assay, competition with immobilised ligand; 0.1 µM): 96%

CCN1CCN(Cc2ccc(C(=O)Nc3ccc(C)c(Oc4ccc5c(c4)CC(=O)N5)c3)cc2C(F)(F)F)CC1
remaining binding (binding, competition with immobilised ligand; 1 µM): 100%

O=C(NCCCN1CCOCC1)c1ccc(Nc2nccc(-c3cc4ccccc4s3)n2)cc1
remaining binding (binding, competition with immobilised ligand; 1 µM): 34%

O=C(NCc1ncc(C(F)(F)F)cc1Cl)c1ccc2c(c1)C1(CCS(=O)(=O)CC1)[C@H](C1CC1)N2S(=O)(=O)c1ccc(F)cc1
remaining binding (cell-free assay, competition with immobilised ligand; 1 µM): 93%

COc1ccnn2ncc(-c3ccnc(N(C)C)n3)c12
remaining binding (binding; 1 µM): 51%

O=C(NCC1CCOCC1)c1n[nH]cc1NC(=O)c1c(F)cccc1F
remaining binding (binding, competition with immobilised ligand; 1 µM): 90%

C[C@H]1CCN(c2nccc(-c3cnn4ncccc34)n2)C1
remaining binding (binding; 1 µM): 60%

O=C(c1ccc(Nc2ncc(Cl)c(-c3ccc(Cl)s3)n2)cc1)N1CCC(N2CCCC2)CC1
remaining binding (binding, competition with immobilised ligand; 1 µM): 18%

CC1CCCN1c1nccc(-c2cnn3ncccc23)n1 (stereo not shown)
remaining binding (binding; 1 µM): 84%

Cc1cc(C)c(-n2ccn3nc(-c4cccnc4)cc23)cc1NC(=O)c1cc(C#N)cc(S(F)(F)(F)(F)F)c1
remaining binding (cell-free assay, competition with immobilised ligand; 0.1 µM): 72.3%
